Test results taken from ChEMBL document CHEMBL4184228, “Reversed isoniazids: Design, synthesis and evaluation against Mycobacterium tuberculosis” (Bioorg Med Chem, 2018).
In brackets after ≈: the same amount, converted by molar mass. Activity calls are given as the source filed them.

Key:
[1] = system: Mycobacterium tuberculosis; assay: Antimycobacterial activity against XDR Mycobacterium tuberculosis isolate X_61 by two fold serial dilution based fluorescence assay; assay type: functional
In short: (§1)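 MGIT 960 (BACTEC) broth assay in 7H9 with 1% OADC and 0.05% Tween 80. Compounds are 10 mM DMSO stocks, two-fold serially diluted, final DMSO ≤1.2%, top concentration 10 µM. Tubes incubated at 37°C with growth units read daily. MIC99 is set against a 1% drug-free growth control tube.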

[2] = system: Mycobacterium tuberculosis; assay: Antimycobacterial activity against Mycobacterium tuberculosis H37Rv by two fold serial dilution based fluorescence assay; assay type: functional; in short: as §1
[3] = system: Mycobacterium tuberculosis; assay: Antimycobacterial activity against XDR Mycobacterium tuberculosis isolate X_3 at 10 uM by two fold serial dilution based fluorescence assay; assay type: functional; in short: as §1
[4] = system: Mycobacterium tuberculosis; assay: Antimycobacterial activity against XDR Mycobacterium tuberculosis isolate X_60 by two fold serial dilution based fluorescence assay; assay type: functional; in short: as §1
[5] = system: Mycobacterium tuberculosis; assay: Antimycobacterial activity against XDR Mycobacterium tuberculosis isolate TT149 at 10 uM by two fold serial dilution based fluorescence assay; assay type: functional; in short: as §1
CHO = assay: Cytotoxicity against CHO cells; assay type: cell-based; settings: Cricetulus griseus
[6] = Cytotoxicity against human THP1 cells assessed as decrease in cell viability after 24 hrs by MTT assay; assay type: cell-based; settings: THP-1 cells
In short: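 THP-1 cells at 1.5 x 10^4/well are exposed to a range of compound concentrations for 24 h. MTT is then added for 4 h at 37°C, followed by solubilisation buffer for 30 min. A570 is read. Cytotoxicity % = 100 − [100 × (OD with drug/OD without drug)]. An IC20 cut-off is used to set concentrations for the macrophage work.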

Compound	MIC99 [1] [µM]	MIC99 [2] [µM]	Activity [3]	MIC99 [4] [µM]	Activity [5]	IC50 (CHO) [µM]	IC20 at 24 h [6] [µM]	MIC99 [3] [µM]	MIC99 [5] [µM]
O=C(NNCCCN1CCN(CC(O)(c2ccccc2)c2ccccc2)CC1)c1ccncc1	5 (≈ 2.3 µg/mL)	1.25 (≈ 0.574 µg/mL)	inactive	> 10	inactive	174	–	–	–
O=C(NNCCCN1c2ccccc2Sc2ccccc21)c1ccccc1	–	> 10	inactive	–	inactive	–	> 100	–	–
CN(C)CCCN1c2ccccc2Sc2ccc(Cl)cc21 [CHLORPROMAZINE]	–	–	–	–	–	–	4	–	–
O=C(NNCCCN1c2ccccc2CCc2ccccc21)c1ccncc1	–	1 (≈ 0.372 µg/mL)	inactive	–	inactive	–	> 100	–	–
O=C(NNCCCN1c2ccccc2Sc2ccc(Cl)cc21)c1ccncc1	–	0.25 (≈ 0.103 µg/mL)	inactive	–	inactive	–	24.4	–	–
O=C(NNCCCN1CCC(N2c3ccccc3Sc3ccc(Cl)cc32)CC1)c1ccncc1	> 10	1 (≈ 0.494 µg/mL)	inactive	> 10	inactive	37.4	2.2	–	–
O=C(NNCCCN1CCN(C(c2ccccc2)c2ccccc2)CC1)c1ccncc1	5 (≈ 2.15 µg/mL)	5 (≈ 2.15 µg/mL)	inactive	> 10	inactive	48.1	–	–	–
O=C(NNCCCN1CCC(N2c3ccccc3Sc3ccccc32)CC1)c1ccncc1	2.5 (≈ 1.15 µg/mL)	5 (≈ 2.3 µg/mL)	inactive	> 10	inactive	122	–	–	–
O=C(NNCCCN1CCC(=C2c3ccccc3Sc3ccc(Cl)cc32)CC1)c1ccncc1	2.5 (≈ 1.23 µg/mL)	0.625 (≈ 0.307 µg/mL)	inactive	> 10	inactive	296	–	–	–
O=C(NNCCCNCCCN1c2ccccc2Sc2ccccc21)c1ccncc1	–	5 (≈ 2.17 µg/mL)	inactive	–	inactive	–	–	–	–
O=C(NNCCCNCCCN1c2ccccc2Sc2ccc(Cl)cc21)c1ccncc1	–	5 (≈ 2.34 µg/mL)	inactive	–	inactive	–	–	–	–
O=C(NNCCCN1c2ccccc2Sc2ccccc21)c1ccncc1	–	1 (≈ 0.376 µg/mL)	inactive	–	inactive	–	> 100	–	–
O=C(NNCCCN1CCN(C2c3ccccc3CCc3ccccc32)CC1)c1ccncc1	–	5 (≈ 2.28 µg/mL)	inactive	–	inactive	–	–	–	–
O=C(NNCCCN1CCC(=C2c3ccccc3C=Cc3ccccc32)CC1)c1ccncc1	5 (≈ 2.25 µg/mL)	1.25 (≈ 0.563 µg/mL)	inactive	> 10	inactive	148	–	–	–
NNC(=O)c1ccncc1 [ISONIAZID]	2.5 (≈ 0.343 µg/mL)	0.73 (≈ 0.1 µg/mL)	–	> 10	–	> 100	> 100	> 10	> 10
O=C(NNCCCN1CCC(=C2c3ccccc3Sc3ccccc32)CC1)c1ccncc1	2.5 (≈ 1.14 µg/mL)	1.25 (≈ 0.571 µg/mL)	inactive	> 10	inactive	152	–	–	–
O=C(NNCCCN1CCN(C(c2ccccc2)(c2ccccc2)c2ccccc2)CC1)c1ccncc1	2.5 (≈ 1.26 µg/mL)	1.25 (≈ 0.632 µg/mL)	inactive	2.5 (≈ 1.26 µg/mL)	inactive	97.6	–	–	–
O=C(NNCCCN1c2ccccc2Sc2ccc(Cl)cc21)c1ccccc1	–	> 10	inactive	–	inactive	–	> 100	–	–
